Bioassay records: PubChem BioAssay, Broad Institute
dFosB activator: mouse delta FosB homodimer activation | P13346 | purified delta FosB, TAMRA-CDK5 oligo fluorescence polarization; percent of positive-control signal above neutral wells | activation, % at 25 µM | 340,000 compounds, 0.99% hits;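 active = mean activation above about 17%, with every replicate also reaching it, limit read from the data, passing the limit was not always enough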
SR-BI DiI inh: blocks mouse SR-BI lipid uptake from DiI-HDL; AID 488896; Q61009; 320,000 compounds, 0.96% hits; ldlA[mSR-BI] CHO cells, DiI-HDL uptake fluorescence, 3 h; inhibition, % at 12.5 µM;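 active = mean replicate inhibition of at least 70% and a set share of replicates each scoring 70 or more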;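 note: 0% = median of neutral control wells and 100% = median of positive control wells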
RAD54 branch: blocks human RAD54 Holliday junction branch migration. FAM/BHQ fluorescence. inhibition, % at 10.4 µM. 360,000 compounds, 0.14% hits;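 active = mean normalized replicate activity at least 40 and at least half of replicates scoring 40 or more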;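 note: 0% = median of neutral control wells and 100% = median of positive control wells; inhibitors cause a drop in the FAM fluorescence signal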
Target sequence (Q92698 whole entry, looked up): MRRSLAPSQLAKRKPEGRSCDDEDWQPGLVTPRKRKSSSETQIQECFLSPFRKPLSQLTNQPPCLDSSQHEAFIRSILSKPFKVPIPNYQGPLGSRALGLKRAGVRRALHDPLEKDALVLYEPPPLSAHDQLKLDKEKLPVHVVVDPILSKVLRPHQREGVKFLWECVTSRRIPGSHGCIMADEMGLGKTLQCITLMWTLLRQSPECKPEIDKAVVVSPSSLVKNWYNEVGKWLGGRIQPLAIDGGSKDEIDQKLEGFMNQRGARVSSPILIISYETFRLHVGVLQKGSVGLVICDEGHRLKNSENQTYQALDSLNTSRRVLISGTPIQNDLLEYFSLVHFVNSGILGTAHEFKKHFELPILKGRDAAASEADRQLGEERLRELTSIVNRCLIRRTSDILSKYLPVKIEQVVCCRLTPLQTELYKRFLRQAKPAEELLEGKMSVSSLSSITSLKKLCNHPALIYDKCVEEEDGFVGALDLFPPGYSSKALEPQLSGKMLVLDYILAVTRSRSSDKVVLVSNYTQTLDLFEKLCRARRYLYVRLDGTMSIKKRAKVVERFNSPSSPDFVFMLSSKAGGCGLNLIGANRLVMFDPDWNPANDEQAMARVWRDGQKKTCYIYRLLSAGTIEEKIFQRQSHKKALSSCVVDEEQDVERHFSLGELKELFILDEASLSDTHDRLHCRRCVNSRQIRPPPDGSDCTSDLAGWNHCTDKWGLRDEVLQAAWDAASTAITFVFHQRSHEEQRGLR
S100A4 inh HTS: blocks human S100A4 binding to myosin IIA peptide; P26447; S100A4/TAMRA-MyoIIA peptide fluorescence polarization; inhibition, % at 10.7 µM; 360,000 compounds, 0.14% hits; AID 652163;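 active = mean inhibition of at least 70% across replicates, with every replicate also reaching that level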
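Material: S100A4 monomer (human). Medium: Calcium-containing HEPES buffer, pH 7.2. Probe or stimulus: labelled myosin peptide probe, 5 nM. Compound dosing: one concentration per compound. Timing: polarization read 5 min after assay mix addition, stable 5–60 min. Benchmarks: DMSO as neutral control, TFP as positive control.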
PvdQ inh: blocks Pseudomonas aeruginosa PvdQ acylase activity; purified PvdQ acylase, fluorescence plate reader; inhibition, % at 10 µM; 340,000 compounds, 0.063% hits; AID 488965; in the data active = inhibition above about 30%, passing the limit was not always enough;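 note: 0% = vehicle neutral wells and 100% = reference inhibitor wells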
SR-BI DiI-HDL act: activators of SR-BI mediated HDL lipid uptake. CHO ldlA[mSR-BI] cells, DiI-HDL uptake fluorescence, 3 h; 100 = double the neutral-control signal. activation, % at 12.5 µM. 320,000 compounds, 0.096% hits. AID 504775;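 active = mean replicate activation of at least 60% and every replicate at or above 60%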;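 note: 0% = median plate neutral-control signal and 100% = twice that signal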
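System: CHO ldlA[mSR-BI] cells / Medium: HEPES-buffered (25 mM, pH 7.4) F12 plus 0.5% BSA / Probe or stimulus: labelled HDL, 10 µg/mL / Doses: single compound concentration, delivered by pin transfer / Schedule: 3 h, 37 °C / Measured by: DiI fluorescence, bottom read / Measure: cell-associated DiI fluorescence as measure of HDL uptake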
An asterisk follows results filed as active; ? = inconclusive; nt = no result shown; + = active, no number. Only some compounds are listed: those with a hit (about 1.6% of all), similar ones and a draw of the others.

SMILES | dFosB activator | SR-BI DiI inh | RAD54 branch | S100A4 inh HTS | PvdQ inh | SR-BI DiI-HDL act
COc1ccc(-c2csc(Nc3cc(C)ccn3)n2)cc1OC | -13 | nt | 1 | -4 | 10 | nt
C[C@H]1CN([C@@H](C)CO)C(=O)c2cc(Br)cnc2O[C@@H]1CN(C)CC1CCOCC1 | nt | nt | 2 | nt | nt | nt
Cc1cc(C)c(NC(=O)Cn2nnc(C(=O)NCc3cccs3)c2N)c(C)c1 | 12 | -29 | -2 | nt | -8 | 29
O=C(COC(=O)C1Cc2ccccc2CN1C(=O)c1ccccc1Cl)Nc1ccc(N2CCOCC2)cc1 (centres undefined) | -3 | 76* | -3 | nt | -4 | -76
Cc1ccc(NC(=O)Cn2nnc(C(=O)Nc3ccc(F)c(Cl)c3)c2N)cc1 | ? | -9 | 2 | 2 | 5 | 9
COc1ccc(S(=O)(=O)N2CCCOC2CNC(=O)C(=O)NCCCn2ccnc2)cc1OC (centres undefined) | 1 | -71 | nt | -15 | 17 | 71*
COCC(=O)NCc1ccc2c(c1)cc(C)n2C | -5 | 3 | nt | -1 | 6 | -3
COc1ccc(N2C(=O)CC(Nc3cccc([N+](=O)[O-])c3)C2=O)cc1 (centres undefined) | -2 | nt | nt | 8 | 9 | nt
COc1cc(NC(=O)c2ccccc2)c(OC)cc1NC(=O)CN1C(=O)NC2(CCCCC2)C1=O | -14 | 77* | 6 | -17 | -8 | -77
O=C(Nc1nccs1)c1cn(-c2ccccc2)nc1-c1ccccc1 | 6 | 63 | -2 | nt | -5 | -63
C[C@@H]1CCCCO[C@H](CN(C)Cc2ccncc2)[C@H](C)CN([C@@H](C)CO)C(=O)c2cc(NC(=O)CCCN(C)C)ccc2O1 | nt | nt | 5 | 18 | nt | nt
O=C(Nc1cccc(NC(=O)c2ccc(F)cc2)c1)c1ccc(F)cc1 | 0 | 76* | -11 | 1 | -15 | -76
Cc1noc(C)c1NC(=O)Nc1ccc2c(c1)C(=O)N([C@@H](C)CO)C[C@H](C)[C@H](CN(C)CC1CCCCC1)OCCCC[C@H](C)O2 | nt | nt | -3 | 8 | nt | nt
C[C@H]1CN([C@@H](C)CO)C(=O)c2cccc(NS(=O)(=O)c3ccc(Cl)cc3)c2O[C@H]1CN(C)S(C)(=O)=O | nt | nt | 0 | -8 | nt | nt
COC(=O)c1cc2c(-c3ccccc3)cc3ccccn3c-2c1C(=O)OC | -15 | 85* | -11 | nt | 5 | -85
COc1cc(/C=N/NC(=S)NC2CC3CC2C2C=CCC32)ccc1O (centres undefined) | 0 | 73* | nt | 1 | 9 | -73
COc1ccc(/C=N/Nc2cc(C)nc3ccc(Br)cc23)cc1 | 62* | 64 | 119* | -2 | -5 | -64
COc1cccc2c1C(=O)c1c(O)c3c(c(O)c1C2=O)CC(O)(C(=O)CO)CC3OC1CC(N(C)C)C(O)C(C)O1 (centres undefined) | -382 | -11 | nt | + | -10 | 11
O=C(/C=C/c1ccc2c(c1)OCO2)Nc1nc2ccccc2s1 | 19* | 36 | -1 | nt | 14 | -36
Cc1ccc(C)c2sc(NC(=O)c3ccc(N4C(=O)CCC4=O)cc3)nc12 | -7 | 79* | -3 | 0 | 14 | -79
O=C(c1cccc(F)c1)N1CC[C@H]2[C@H](CO)Nc3ccc(-c4ccc(F)cc4)cc3[C@H]21 | nt | nt | -6 | 102* | nt | nt
Cc1noc(C)c1S(=O)(=O)N(C)C[C@@H]1Oc2ccc(NS(C)(=O)=O)cc2CC(=O)N([C@H](C)CO)C[C@H]1C | nt | nt | 0 | -2 | nt | nt
CNC[C@H]1Oc2cc(C#CC3(O)CCCC3)ccc2S(=O)(=O)N([C@@H](C)CO)C[C@@H]1C | nt | nt | -8 | -4 | nt | nt
C=CC1CN(S(=O)(=O)c2ccc(Br)cc2)C(=O)N1c1ccc(Br)cc1 (centres undefined) | nt | nt | 2 | -22 | nt | nt
Cc1ccc(O)c(N=CC2=C(O)c3ccccc3C2=O)c1 | -11 | 118* | 1 | nt | -9 | -118
SMILES | dFosB activator | SR-BI DiI inh | RAD54 branch | S100A4 inh HTS | PvdQ inh | SR-BI DiI-HDL act
Cc1ccc(-c2nc3ccsc3c(=O)o2)cc1 | 0 | 1 | -2 | nt | 66* | -1
C[C@H](NC(=O)C[C@@H]1C[C@H]2c3cc(NC(=O)Nc4ccc(C(F)(F)F)cc4)ccc3O[C@H]2[C@H](CO)O1)c1ccccc1 | nt | nt | -2 | -8 | nt | nt
COc1ccc(Cl)cc1NC(=O)C1CCCO1 (centres undefined) | 6 | 3 | 3 | nt | -13 | -3
C[C@@H]1CN([C@H](C)CO)C(=O)Cc2cc(NC(=O)Nc3ccc(C(F)(F)F)cc3)ccc2O[C@H]1CN(C)Cc1ccc2c(c1)OCO2 | nt | nt | 2 | 101* | nt | nt
CN(C)C(=O)c1cccc(-c2ccc([C@H]3[C@@H](CO)N(C(=O)C4CCCC4)[C@H]3C#N)cc2)c1 | nt | nt | nt | 3 | nt | nt
CC(C)NC(=O)c1ccc2c3n(nc2c1)-c1ccc(Cl)cc1CO3 | -6 | 47 | -4 | -9 | -11 | -47
CC(=O)Nc1ccc(NC(=O)c2cccc(-c3cc4ccccc4oc3=O)c2)cc1 | 5 | 33 | -3 | -2 | -13 | -33
CC(=O)Nc1ccc(C(=O)N/N=C/c2ccccc2OCc2ccccc2)cc1 | -13 | 79* | 5 | 1 | -4 | -79
O=C(C=Cc1ccco1)c1cc(Cl)ccc1O | -18 | -12 | -4 | -9 | 45* | 12
CCN1CCN(CCC(=O)Nc2ccc3c(c2)OCO3)CC1 | -3 | -29 | -6 | nt | 10 | 29
CC(=O)c1sc(N/N=C\c2c(O)ccc3ccccc23)nc1C | -12 | 97* | -4 | 3 | 22 | -97
COc1ccc(NC(=O)Nc2ccc3c(c2)CC(=O)N([C@@H](C)CO)C[C@@H](C)[C@H](CN(C)Cc2ccccc2)O3)cc1 | nt | nt | 0 | 96* | nt | nt
CO[C@H]1CN(C)C(=O)c2cc(NC(=O)Nc3ccccc3F)ccc2OC[C@@H](C)NC[C@H]1C | nt | nt | -9 | 2 | nt | nt
COc1ccc(NC(=O)N(C)C[C@@H]2Oc3ccc(NC(=O)Nc4ccccc4)cc3CC(=O)N([C@@H](C)CO)C[C@@H]2C)cc1 | nt | nt | 3 | -2 | nt | nt
COc1ccc(-c2cc(C(=O)Nc3ccc(F)cc3F)no2)cc1 | -2 | 10 | -2 | -1 | -10 | -10
Cc1ccc(/C=N/NC(=O)c2c(-c3ccccc3)noc2C)c(O)c1 | -14 | 108* | -2 | -3 | -1 | -108
Cn1cc(Cl)cc(C(=O)Nc2ccccc2)c1=O | -10 | nt | -7 | -10 | -11 | nt
S=C(Nc1cccc(Cl)c1)N(CCCN1CCCC1)Cc1cccn1Cc1ccc(Cl)cc1 | 13 | 6 | -5 | 7 | -12 | -6
Cc1sc(NC(=O)/C=C/c2ccc(C(C)C)cc2)c(C#N)c1C | 0 | 78* | 5 | nt | -20 | -78
COc1ccc(Nc2nc(N3CCCC3)c3ccccc3n2)cc1 | 59* | -19 | nt | nt | -9 | 19
